The structures appear in SMILES notation. Calls of active or inactive are those of the source. The calls are words filed in the database; no cut-off is given here.

Drawing on ChEMBL document CHEMBL4118180, “Design, synthesis and evaluation of photoactivatable derivatives of microtubule (MT)-active [1,2,4]triazolo[1,5-a]pyrimidines” (Bioorg Med Chem Lett, 2018), this text covers fold change (FC) and Activity for twelve molecules.

Holding throughout (type): cell-based
What all share (conditions): Homo sapiens

Test [1] concerns HEK293. In words: Induction of microtubule stabilization in HEK293 cells assessed as increase in acetylated alpha tubulin levels at 1 uM after 4 hrs by ELISA relative to control. The gist of the method:
(§1)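 HEK-293 cells were exposed to the test compound at 1 or 10 μM for 4 h. Acetylated α-tubulin and total α-tubulin were then measured by ELISA in cell lysates. Levels are expressed relative to vehicle-treated control cells, as the average and SD of triplicate assays. Significance was tested by one-way ANOVA with Dunnett's post-hoc test. Changes in α-tubulin below 15% are treated as assay-to-assay variability.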

Test [2] concerns HEK293. Kind of test: Induction of microtubule disruption in HEK293 cells assessed as total alpha tubulin levels at 10 uM after 4 hrs by ELISA relative to control. The gist of the method:
as §1

Test [3] concerns HEK293. Kind of test: Induction of microtubule disruption in HEK293 cells assessed as total alpha tubulin levels at 1 uM after 4 hrs by ELISA relative to control. The method, boiled down:
as §1

In test [4] the test system is HEK293. Kind of test: Induction of microtubule stabilization in HEK293 cells assessed as increase in acetylated alpha tubulin levels at 10 uM after 4 hrs by ELISA relative to control. The gist of the method: as §1
For test [5], the system named is HEK293. Kind of test: Induction of microtubule disruption in HEK293 cells assessed as total alpha tubulin levels after 4 hrs by ELISA relative to control. The method, boiled down:
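Total α-tubulin was measured by ELISA in lysates of HEK-293 cells after 4 h incubation with the test compound. Levels are expressed relative to vehicle-treated control cells. Significance was assessed by one-way ANOVA with Dunnett's post-hoc analysis.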

As for `C[C@H](Nc1c(-c2c(F)cc(OCCCNC(=O)c3ccc(C4(C(F)(F)F)N=N4)cc3)cc2F)c(Cl)nc2ncnn12)C(F)(F)F`, the fold change (FC) amounted to 1.3 in test [1], 0.88 in test [2], 1.31 in test [3] and 3.65 in test [4].
For the molecule `C[C@@H](Nc1c(-c2c(F)cc(F)cc2F)c(Cl)nc2ncnn12)C1(C)N=N1`, the fold change (FC) in test [1] worked out at 1.42; in test [2] it was 0.89; in test [3], 0.92; in test [4] it was 4.28.
The matching figures for `CNCCCOc1cc(F)c(-c2c(Cl)nc3ncnn3c2N[C@@H](C)C(F)(F)F)c(F)c1`: 7.07, 0.14, 0.51 and 0.1.
For the molecule `C[C@H](Nc1c(-c2c(F)cc(OCCCN(C)C)cc2F)c(Cl)nc2ncnn12)C(F)(F)F`, the fold change (FC) in test [1] was 5.83; in test [2], 0.14; in test [3] it was 0.29; in test [4] it was 0.3.
For the molecule `CN(C)CCCOc1cc(F)c(-c2c(Cl)nc3ncnn3c2NCC2(C)N=N2)c(F)c1`, the fold change (FC) was 10.5 in test [1], 0.19 in test [2], 0.36 in test [3] and 0.29 in test [4]. Besides, in test [5], the Activity entry was “Dose-dependent effect”.
On to `C[C@H](Nc1c(-c2c(F)cc(OCCCN(C)C)cc2F)c(Cl)nc2ncnn12)C1(C)N=N1`, for which the fold change (FC) in test [1] worked out at 6.7; in test [2], 0.78; in test [3], 0.69; in test [4], 0.28.
With `C[C@@H](Nc1c(-c2c(F)cc(OCCCN(C)C)cc2F)c(Cl)nc2ncnn12)C1(C)N=N1`, the fold change (FC) in test [1] amounted to 21.7; in test [2], 1.01; in test [3], 0.73; in test [4], 0.93. For the same molecule, in test [5], the Activity entry was “Dose-dependent effect”.
Consider `CO[C@@H]1C[C@H]2CC[C@@H](C1)N2c1c(-c2c(F)cc(F)cc2F)c(Cl)nc2ncnn12`, for which the fold change (FC) came out at 3.65 in test [1], 1.38 in test [2], 1.12 in test [3] and 7.43 in test [4].
On to `[N-]=[N+]=Nc1c(-c2c(F)cc(F)cc2F)c(Cl)nc2ncnn12`, for which the outcome in test [1] and in test [4] was inactive.
Take `CC1(CNc2c(-c3c(F)cc(F)cc3F)c(Cl)nc3ncnn23)N=N1`: the fold change (FC) came to 1.56 in test [1], 1.03 in test [2], 1.08 in test [3] and 3.42 in test [4].
On to `C[C@H](Nc1c(-c2c(F)cc(F)cc2F)c(N=[N+]=[N-])nc2ncnn12)C(F)(F)F`, for which the result in test [1] and in test [4] was inactive.
With `C[C@H](Nc1c(-c2c(F)cc(F)cc2F)c(Cl)nc2ncnn12)C1(C)N=N1`, the fold change (FC) in test [2] was determined as 0.94; in test [4], 1.85.
